# B1: Osa-1-4 twister ribozyme (parent)
# chain: CCGCCUAACACUGCCAAUGCCGGUCCCAAGCCCGGAUAAAAGUGGAGGGGGCGG
# Variants of: B1
# Assay: self-cleavage, relative activity (ratio to wild type); higher = more cleavage; co-transcriptional
# Outline: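 For each read, cleavage status was taken from whether upstream sequence was present. The reads came from an Oryza sativa twister ribozyme of 54 nucleotides, whose DNA template was synthesised with 97 % wild-type base and 1 % of each other base at the 48 positions downstream of the cleavage site. The template was transcribed in vitro at 37 °C for 2 h with co-transcriptional self-cleavage, and the RNA was reverse-transcribed using a template-switching oligonucleotide, PCR-amplified and deep-sequenced. Relative activity is the fraction cleaved normalised to wild type.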
row,Variant,self-cleavage
1,CCGCCUAACACUGCCAAUGCCGGUCCCAAGCCCGGAUCAAAGUGGGGGGGGCGG,0.06
2,CCGCCUAACACUGCCAAUGCCGGUCCCAAGCCCGGAUCAAAGUGGUGGGGGCGG,0.07
3,CCGCCUAACACUGCCAAUGCCGGUCCCAAGCCCGGAUCAAAGUGGCGGGGGCGG,0.04
4,CCGCCUAACACUGCCAAUGCCGGUCCCAAGCCCGGAUCAAAGUUGAGGGGGCGG,0.93
5,CCGCCUAACACUGCCAAUGCCGGUCCCAAGCCCGGAUCAAAGUAGAGGGGGCGG,0.99
6,CCGCCUAACACUGCCAAUGCCGGUCCCAAGCCCGGAUCAAAGUCGAGGGGGCGG,0.97
7,CCGCCUAACACUGCCAAUGCCGGUCCAAAGCCCGGAUCAAAGUGGAGGGGGCGG,0.18
8,CCGCCUAACACUGCCAAUGCCGGUCCGAAGCCCGGAUCAAAGUGGAGGGGGCGG,0.06
9,CCGCCUAACACUGCCAAUGCCGGUCCUAAGCCCGGAUCAAAGUGGAGGGGGCGG,0.18
10,CCGCCUAACACUGCCAAUGCCGGUCCCAAGCCCGGAUCGAAGUGGAGGGGGCGG,0.96
11,CCGCCUAACACUGCCAAUGCCGGUCCCAAGCCCGGAUCUAAGUGGAGGGGGCGG,0.96
12,CCGCCUAACACUGCCAAUGCCGGUCCCAAGCCCGGAUCCAAGUGGAGGGGGCGG,0.86
13,CCGCCUAACACUGCAAAUGCCGGUCCCAAGCCCGGAUCAAAGUGGAGGGGGCGG,0.31
14,CCGCCUAACACUGCUAAUGCCGGUCCCAAGCCCGGAUCAAAGUGGAGGGGGCGG,0.57
15,CCGCCUAACACUGCGAAUGCCGGUCCCAAGCCCGGAUCAAAGUGGAGGGGGCGG,0.11
16,CCGCCUAACACUGCCAAUGCCGGUCCCAAGCCCGGAUCAAAGUGGAGGGGGCGG,1.02
17,CCGCCUAACACUGCCAAUGCCGGUCCCAAGCACGGAUCAAAGUGGAGGGGGCGG,0.09
18,CCGCCUAACACUGCCAAUGCCGGUCCCAAGCGCGGAUCAAAGUGGAGGGGGCGG,0.09
19,CCGCCUAACACUGCCAAUGCCGGUCCCAAGCUCGGAUCAAAGUGGAGGGGGCGG,0.13
20,CCGCCUAACACUGCCAAUGCCGGUCCCAAGCCGGGAUCAAAGUGGAGGGGGCGG,0.05
21,CCGCCUAACACUGCCAAUGCCGGUCCCAAGCCUGGAUCAAAGUGGAGGGGGCGG,0.79
22,CCGCCUAACACUGCCAAUGCCGGUCCCAAGCCAGGAUCAAAGUGGAGGGGGCGG,0.1
23,CCGCCUCACACUGCCAAUGCCGGUCCCAAGCCCGGAUCAAAGUGGAGGGGGCGG,0.05
24,CCGCCUGACACUGCCAAUGCCGGUCCCAAGCCCGGAUCAAAGUGGAGGGGGCGG,0.22
25,CCGCCUUACACUGCCAAUGCCGGUCCCAAGCCCGGAUCAAAGUGGAGGGGGCGG,0.08

row,Variant,self-cleavage
1,CCGCCUAACACUGCCAAUGCCGGUCCCAAGCCCGGAUCAAAGUGGAGGGGGUGG,1.03
2,CCGCCUAACACUGCCAAUGCCGGUCCCAAGCCCGGAUCAAAGUGGAGGGGGGGG,1.03
3,CCGCCUAACACUGCCAAUGCCGGUCCCAAGCCCGGAUCAAAGUGGAGGGGGAGG,1
4,CCGCCUAACACUGCCAAUGCCGAUCCCAAGCCCGGAUCAAAGUGGAGGGGGCGG,0.1
5,CCGCCUAACACUGCCAAUGCCGUUCCCAAGCCCGGAUCAAAGUGGAGGGGGCGG,0.07
6,CCGCCUAACACUGCCAAUGCCGCUCCCAAGCCCGGAUCAAAGUGGAGGGGGCGG,0.04
7,CCGCCUAACACUGCCAAUGCCGGUCCCAAGCCCGGAUCAAGGUGGAGGGGGCGG,0.69
8,CCGCCUAACACUGCCAAUGCCGGUCCCAAGCCCGGAUCAACGUGGAGGGGGCGG,0.91
9,CCGCCUAACACUGCCAAUGCCGGUCCCAAGCCCGGAUCAAUGUGGAGGGGGCGG,1
10,CCGCCUAACACUGCCAAUGCCGGUCCCAAGCCCGGAUCAAAGUGGACGGGGCGG,0.08
11,CCGCCUAACACUGCCAAUGCCGGUCCCAAGCCCGGAUCAAAGUGGAUGGGGCGG,0.22
12,CCGCCUAACACUGCCAAUGCCGGUCCCAAGCCCGGAUCAAAGUGGAAGGGGCGG,0.19
13,CCGCCUAACACUGUCAAUGCCGGUCCCAAGCCCGGAUCAAAGUGGAGGGGGCGG,0.4
14,CCGCCUAACACUGGCAAUGCCGGUCCCAAGCCCGGAUCAAAGUGGAGGGGGCGG,0.08
15,CCGCCUAACACUGACAAUGCCGGUCCCAAGCCCGGAUCAAAGUGGAGGGGGCGG,0.09
16,CCGCCUAACACUGCCAAUCCCGGUCCCAAGCCCGGAUCAAAGUGGAGGGGGCGG,0.07
17,CCGCCUAACACUGCCAAUACCGGUCCCAAGCCCGGAUCAAAGUGGAGGGGGCGG,0.64
18,CCGCCUAACACUGCCAAUUCCGGUCCCAAGCCCGGAUCAAAGUGGAGGGGGCGG,0.33
19,CCGCCUAACACUGCCAAUGCCGGUCCCAAGCCCGUAUCAAAGUGGAGGGGGCGG,0.86
20,CCGCCUAACACUGCCAAUGCCGGUCCCAAGCCCGAAUCAAAGUGGAGGGGGCGG,0.84
21,CCGCCUAACACUGCCAAUGCCGGUCCCAAGCCCGCAUCAAAGUGGAGGGGGCGG,0.36
22,CCGCCUAACACUGCCAAUGCCUGUCCCAAGCCCGGAUCAAAGUGGAGGGGGCGG,0.87
23,CCGCCUAACACUGCCAAUGCCAGUCCCAAGCCCGGAUCAAAGUGGAGGGGGCGG,1.04
24,CCGCCUAACACUGCCAAUGCCCGUCCCAAGCCCGGAUCAAAGUGGAGGGGGCGG,0.09
25,CCGCCUAAAACUGCCAAUGCCGGUCCCAAGCCCGGAUCAAAGUGGAGGGGGCGG,0.37

row,Variant,self-cleavage
1,CCGCCUAAGACUGCCAAUGCCGGUCCCAAGCCCGGAUCAAAGUGGAGGGGGCGG,0.83
2,CCGCCUAAUACUGCCAAUGCCGGUCCCAAGCCCGGAUCAAAGUGGAGGGGGCGG,0.78
3,CCGCCUAACACUCCCAAUGCCGGUCCCAAGCCCGGAUCAAAGUGGAGGGGGCGG,0.03
4,CCGCCUAACACUUCCAAUGCCGGUCCCAAGCCCGGAUCAAAGUGGAGGGGGCGG,0.03
5,CCGCCUAACACUACCAAUGCCGGUCCCAAGCCCGGAUCAAAGUGGAGGGGGCGG,0.07
6,CCGCCUAACACUGCCAAUGCCGGUCCCAAGCCCGGAUCAAAGUGGAGGCGGCGG,0.06
7,CCGCCUAACACUGCCAAUGCCGGUCCCAAGCCCGGAUCAAAGUGGAGGAGGCGG,0.1
8,CCGCCUAACAUUGCCAAUGCCGGUCCCAAGCCCGGAUCAAAGUGGAGGGGGCGG,0.92
9,CCGCCUAACAGUGCCAAUGCCGGUCCCAAGCCCGGAUCAAAGUGGAGGGGGCGG,0.5
10,CCGCCUAACAAUGCCAAUGCCGGUCCCAAGCCCGGAUCAAAGUGGAGGGGGCGG,0.74
11,CCGCCUAACACUGCCAAUGACGGUCCCAAGCCCGGAUCAAAGUGGAGGGGGCGG,0.86
12,CCGCCUAACACUGCCAAUGGCGGUCCCAAGCCCGGAUCAAAGUGGAGGGGGCGG,0.09
13,CCGCCUAACACUGCCAAUGUCGGUCCCAAGCCCGGAUCAAAGUGGAGGGGGCGG,0.95
14,CCGCCUAACACUGCCAAUGCCGGUCCCAAGCCCGGAUCAAAUUGGAGGGGGCGG,0.07
15,CCGCCUAACACUGCCAAUGCCGGUCCCAAGCCCGGAUCAAAAUGGAGGGGGCGG,0.35
16,CCGCCUAACACUGCCAAUGCCGGUCCCAAGCCCGGAUCAAACUGGAGGGGGCGG,0.12
17,CCGCCUAACACUGCCAAUGCCGGUCCCAAGCCCGGAUCAAAGUGCAGGGGGCGG,0.05
18,CCGCCUAACACUGCCAAUGCCGGUCCCAAGCCCGGAUCAAAGUGAAGGGGGCGG,0.32
19,CCGCCUAACACUGCCAAUGCCGGUCCCAAGCCCGGAUCAAAGUGUAGGGGGCGG,0.1
20,CCGCCUAACACUGCCAAUGCCGGUCCCAAGCCCAGAUCAAAGUGGAGGGGGCGG,0.85
21,CCGCCUAACACUGCCAAUGCCGGUCCCAAGCCCUGAUCAAAGUGGAGGGGGCGG,0.67
22,CCGCCUAACACUGCCAAUGCCGGUCCCAAGCCCCGAUCAAAGUGGAGGGGGCGG,0.38
23,CCGCCUAACACUGCCAAUGCCGGUUCCAAGCCCGGAUCAAAGUGGAGGGGGCGG,0.88
24,CCGCCUAACACUGCCAAUGCCGGUGCCAAGCCCGGAUCAAAGUGGAGGGGGCGG,0.06
25,CCGCCUAACACUGCCAAUGCCGGUACCAAGCCCGGAUCAAAGUGGAGGGGGCGG,0.07

row,Variant,self-cleavage
1,CCGCCUAACACUGCCAAUGCCGGUCCCAAGCCCGGAGAAAAGGGGAGGGGGCGG,0.68
2,CCGCCUAACACUGCCAAUGCCGGUCCCAAGCCCGGAUCAGAGUGGAGGGGGCGG,0.84
3,CCGCCUAACACUGCCAAUGCCGGUCCCAAGCCCGGAUCAUAGUGGAGGGGGCGG,0.6
4,CCGCCUAACACUGCCAAUGCCGGUCCCAAGCCCGGAUCACAGUGGAGGGGGCGG,0.09
5,CCGCCUAACACUGCCAAUGCCGGUCUCAAGCCCGGAUCAAAGUGGAGGGGGCGG,0.94
6,CCGCCUAACACUGCCAAUGCCGGUCACAAGCCCGGAUCAAAGUGGAGGGGGCGG,0.07
7,CCGCCUAACACUGCCAAUGCCGGUCGCAAGCCCGGAUCAAAGUGGAGGGGGCGG,0.08
8,CCGCCUAACACUGCCAAUGCCGGUCCCAAUCCCGGAUCAAAGUGGAGGGGGCGG,0.03
9,CCGCCUAACACUGCCAAUGCCGGUCCCAAACCCGGAUCAAAGUGGAGGGGGCGG,0.05
10,CCGCCUAACACUGCCAAUGCCGGUCCCAACCCCGGAUCAAAGUGGAGGGGGCGG,0.05
11,CCGCCUAACACUGCCAAUGCCGGUCCCAAGCCCGGAUCAAAGUGGAGCGGGCGG,0.08
12,CCGCCUAACACUGCCAAUGCCGGUCCCAAGCCCGGAUCAAAGUGGAGAGGGCGG,0.09
13,CCGCCUAACACUGCCAAUGCCGGUCCCAAGCCCGGAUCAAAGUGGAGUGGGCGG,0.07
14,CCGCCUAACACUGCCAAUGCCGGUCCCAAGGCCGGAUCAAAGUGGAGGGGGCGG,0.09
15,CCGCCUAACACUGCCAAUGCCGGUCCCAAGUCCGGAUCAAAGUGGAGGGGGCGG,0.89
16,CCGCCUAACACUGCCAAUGCCGGUCCCAAGACCGGAUCAAAGUGGAGGGGGCGG,0.04
17,CCGCCUAGCACUGCCAAUGCCGGUCCCAAGCCCGGAUCAAAGUGGAGGGGGCGG,0.53
18,CCGCCUAUCACUGCCAAUGCCGGUCCCAAGCCCGGAUCAAAGUGGAGGGGGCGG,0.28
19,CCGCCUACCACUGCCAAUGCCGGUCCCAAGCCCGGAUCAAAGUGGAGGGGGCGG,0.07
20,CCGCCUAACACUGCCAAUGCUGGUCCCAAGCCCGGAUCAAAGUGGAGGGGGCGG,0.92
21,CCGCCUAACACUGCCAAUGCAGGUCCCAAGCCCGGAUCAAAGUGGAGGGGGCGG,0.27
22,CCGCCUAACACUGCCAAUGCGGGUCCCAAGCCCGGAUCAAAGUGGAGGGGGCGG,0.07

# Source: the RNAGym collection of RNA variant scans (doi:10.1002/anie.201605470)
